According to ChEMBL document CHEMBL1124865, “Synthesis and biological evaluation of a series of parenteral 3'-quaternary ammonium cephalosporins” (J Med Chem, 1990):
≈ marks a conversion by molar mass, not a printed value.

Columns and labels:
[1] = Terminal half life in dogs at the dose of 60 mg/kg.; assay type: ADME, organism-based, Canis lupus familiaris; design: dose 60 mg/kg; conditions: dog, in vivo
Outline: (§1)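 Overnight-fasted female mongrel dogs with a Foley bladder catheter; bolus into the cephalic vein. Plasma and urine collected before dosing and over 24 h after. Antibacterial activity measured by microbiological assay.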

Canis familiaris = assay: Percent of dose in dogs urine at the dose of 60 mg/kg.; assay type: functional, Canis lupus familiaris; outline: as §1
Enterobacter cloacae [2] = assay: (§2) Antibacterial activity against Enterobacter cloacae 265A; assay type: functional; conditions: Enterobacter cloacae; read-out: MIC
Escherichia coli [3] = assay: Antibacterial activity against Escherichia coli EC14; assay type: functional; conditions: Escherichia coli; read-out: MIC
Enterobacter cloacae [4] = assay: Antibacterial activity against Enterobacter cloacae EB5; assay type: functional; conditions: Enterobacter cloacae; read-out: MIC
Escherichia coli [5] = assay: Antibacterial activity against Escherichia coli TEM; assay type: functional; conditions: Escherichia coli; read-out: MIC
Cavia porcellus [6] = species on record: Cavia porcellus; assay: In vitro relative anticholinergic potential in isolated guinea pig trachea; assay type: functional
Outline: (§3)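 Guinea pig trachea in Krebs' solution at 37.5 °C, 95% O2/5% CO2, pH 7.4, 2 g resting tension. Cumulative carbachol log dose-response curve (3-fold steps) run before and 30 min after adding antagonist at 1 mM. […] Tukey test on log2 dose ratios.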

Cavia porcellus [7] = species on record: Cavia porcellus; assay: In vitro relative anticholinergic activity in isolated guinea pig trachea; assay type: functional; conditions: read-out: pA2 (converted); outline: as §3
Klebsiella pneumoniae [8] = assay: microbe, parasite or virus in culture; assay type: functional; conditions: Klebsiella pneumoniae; read-out: MIC
Klebsiella pneumoniae [9] = assay: Antibacterial activity against Klebsiella pneumoniae X26; assay type: functional; conditions: Klebsiella pneumoniae; read-out: MIC
Pseudomonas aeruginosa [10] = assay: In vivo efficacy against Pseudomonas aeruginosa infected mice treated at 1 hr and 5 hr post infection; assay type: functional; conditions: Pseudomonas aeruginosa; read-out: ED50
Staphylococcus aureus [11] = assay: In vivo efficacy against Staphylococcus aureus infected mice treated at 1 hr and 5 hr post infection; assay type: functional; conditions: Staphylococcus aureus; read-out: ED50
Escherichia coli [12] = assay: In vivo efficacy against Escherichia coli infected mice treated at 1 hr and 5 hr post infection; assay type: functional; conditions: Escherichia coli; read-out: ED50
Escherichia coli [13] = assay: In vivo efficacy against Escherichia coli infections in mice; assay type: functional; conditions: Escherichia coli; read-out: MIC
Pseudomonas aeruginosa [14] = assay: In vivo efficacy against Pseudomonas aeruginosa infections in mice; assay type: functional; conditions: Pseudomonas aeruginosa; read-out: MIC
Staphylococcus aureus [15] = assay: In vivo efficacy against Staphylococcus aureus infections in mice; assay type: functional; conditions: Staphylococcus aureus; read-out: MIC
Pseudomonas aeruginosa [16] = assay: Antibacterial activity against Pseudomonas aeruginosa X528; assay type: functional; conditions: Pseudomonas aeruginosa; read-out: MIC
Pseudomonas aeruginosa [17] = assay: Antibacterial activity against Pseudomonas aeruginosa PS18; assay type: functional; conditions: Pseudomonas aeruginosa; read-out: MIC
Staphylococcus aureus [18] = assay: Antibacterial activity against penicillin G resistance Staphylococcus aureus; assay type: functional; conditions: Staphylococcus aureus; read-out: MIC
Staphylococcus aureus [19] = assay: Antibacterial activity against penicillin G susceptible Staphylococcus aureus; assay type: functional; conditions: Staphylococcus aureus; read-out: MIC
Streptococcus pneumoniae = assay: Antibacterial activity against Streptococcus pneumoniae; assay type: functional; conditions: Streptococcus pneumoniae; read-out: MIC
Serratia marcescens = assay: Antibacterial activity against Serratia marcescens SE3; assay type: functional; conditions: Serratia marcescens; read-out: MIC
Streptococcus pyogenes = assay: Antibacterial activity against Streptococcus pyogenes; assay type: functional; conditions: Streptococcus pyogenes; read-out: MIC
Enterococcus faecium = assay: Antibacterial activity against Enterococcus faecium; assay type: functional; conditions: Enterococcus faecium; read-out: MIC
[20] = In vitro dose required for anticholinergic activity in isolated guinea pig trachea; assay type: functional
[21] = Terminal half life in Rhesus monkeys at the dose of 30 mg/kg.; assay type: ADME, organism-based, Macaca mulatta; design: dose 30 mg/kg; conditions: rhesus monkey, in vivo
Outline: (§4)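 Male rhesus monkeys dosed intravenously at 30 mg/kg. Plasma sampled from 0.08–0.1 h up to 6–8 h; urine collected over 0–6/8 and 6/8–24 h. Samples measured by microbiological assay.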

[22] = Terminal half life in dogs at the dose of 10 mg/kg.; assay type: ADME, organism-based, Canis lupus familiaris; design: dose 10 mg/kg; conditions: dog, in vivo; outline: as §1
[23] = Terminal half life in dogs at the dose of 20 mg/kg.; assay type: ADME, organism-based, Canis lupus familiaris; design: dose 20 mg/kg; conditions: dog, in vivo; outline: as §1
Monkey = assay: Percent of dose in Rhesus monkeys urine at the dose of 30 mg/kg.; assay type: functional, Cercopithecidae; outline: as §4
Bacteria = assay: as §2

For CO/N=C(\C(=O)N[C@@H]1C(=O)N2C(C(=O)[O-])=C(C[n+]3ccccc3)CS[C@H]12)c1csc(N)n1, the half-life [1] was 1.67 h, the “Percent of dose recovered in urine” value (Canis familiaris) was 94% and the MIC (Enterobacter cloacae [2]) was 2 µg/mL (≈ 4.21 µM). For the same compound, the MIC (Escherichia coli [3]) was 0.03 µg/mL (≈ 0.0632 µM), the MIC (Enterobacter cloacae [4]) was 0.06 µg/mL (≈ 0.126 µM) and the MIC (Escherichia coli [5]) was 0.03 µg/mL (≈ 0.0632 µM). For the same compound, the RAP (Cavia porcellus [6]) was 9, the Kb (Cavia porcellus [7]) was 490 µM and the MIC (Klebsiella pneumoniae [8]) was 4 µg/mL (≈ 8.43 µM). It also gave an MIC (Klebsiella pneumoniae [9]) of 0.03 µg/mL (≈ 0.0632 µM), an ED50 (Pseudomonas aeruginosa [10]) of 14.4 mg/kg and an ED50 (Staphylococcus aureus [11]) of 0.8 mg/kg. It also gave an ED50 (Escherichia coli [12]) of 0.07 mg/kg, an MIC (Escherichia coli [13]) of 0.06 µg/mL (≈ 0.126 µM) and an MIC (Pseudomonas aeruginosa [14]) of 16 µg/mL (≈ 33.7 µM). The MIC (Staphylococcus aureus [15]) was 1 µg/mL (≈ 2.11 µM), the MIC (Pseudomonas aeruginosa [16]) was 2 µg/mL (≈ 4.21 µM) and the MIC (Pseudomonas aeruginosa [17]) was 4 µg/mL (≈ 8.43 µM). It also gave an MIC (Staphylococcus aureus [18]) of 2 µg/mL (≈ 4.21 µM), an MIC (Staphylococcus aureus [19]) of 1 µg/mL (≈ 2.11 µM) and an MIC (Streptococcus pneumoniae) of 0.03 µg/mL (≈ 0.0632 µM). It also gave an MIC (Serratia marcescens) of 0.25 µg/mL (≈ 0.527 µM), an MIC (Streptococcus pyogenes) of 0.03 µg/mL (≈ 0.0632 µM) and an MIC (Enterococcus faecium) of over 128 µg/mL. It also gave a Dose ratio [20] of 3.04.

CO/N=C(\C(=O)N[C@@H]1C(=O)N2C(C(=O)[O-])=C(C[n+]3ccc4ncn(C)c4c3)CS[C@H]12)c1csc(N)n1 showed a half-life [21] of 1.08 h, a half-life [22] of 1.27 h and a half-life [23] of 1.17 h. It also gave an MIC (Enterobacter cloacae [2]) of 8 µg/mL (≈ 15.1 µM), an MIC (Enterobacter cloacae [4]) of 0.125 µg/mL (≈ 0.236 µM) and an RAP (Cavia porcellus [6]) of 1. For the same compound, the MIC (Klebsiella pneumoniae [8]) was 8 µg/mL (≈ 15.1 µM), the Dose (Monkey) was 52% and the MIC (Pseudomonas aeruginosa [16]) was 2 µg/mL (≈ 3.78 µM). For the same compound, the MIC (Pseudomonas aeruginosa [17]) was 8 µg/mL (≈ 15.1 µM), the MIC (Staphylococcus aureus [18]) was 2 µg/mL (≈ 3.78 µM) and the MIC (Staphylococcus aureus [19]) was 2 µg/mL (≈ 3.78 µM). The MIC (Serratia marcescens) was 0.125 µg/mL (≈ 0.236 µM), the MIC (Streptococcus pyogenes) was 0.008 µg/mL (≈ 0.0151 µM) and the MIC (Enterococcus faecium) was 128 µg/mL (≈ 242 µM).

Compound CO/N=C(\C(=O)N[C@@H]1C(=O)N2C(C(=O)[O-])=C(C[n+]3cccc(CC(=O)O)c3)CS[C@H]12)c1csc(N)n1 (stereo in doubt; 17) has an MIC (Bacteria) of 32 µg/mL (≈ 60.1 µM).

With CO/N=C(\C(=O)N[C@@H]1C(=O)N2C(C(=O)[O-])=C(C[n+]3cccc4c3CCC4)CS[C@H]12)c1csc(N)n1 [CEFPIROME] the half-life [21] was 1.13 h, the MIC (Enterobacter cloacae [2]) was 0.5 µg/mL (≈ 0.972 µM) and the MIC (Escherichia coli [3]) was 0.015 µg/mL (≈ 0.0291 µM). For the same compound, the MIC (Enterobacter cloacae [4]) was 0.06 µg/mL (≈ 0.117 µM), the MIC (Escherichia coli [5]) was 0.03 µg/mL (≈ 0.0583 µM) and the RAP (Cavia porcellus [6]) was 4. The MIC (Klebsiella pneumoniae [8]) was 4 µg/mL (≈ 7.77 µM), the MIC (Klebsiella pneumoniae [9]) was 0.015 µg/mL (≈ 0.0291 µM) and the Dose (Monkey) was 61%. It also gave an MIC (Pseudomonas aeruginosa [16]) of 2 µg/mL (≈ 3.89 µM), an MIC (Pseudomonas aeruginosa [17]) of 8 µg/mL (≈ 15.5 µM) and an MIC (Staphylococcus aureus [18]) of 1 µg/mL (≈ 1.94 µM). For the same compound, the MIC (Staphylococcus aureus [19]) was 1 µg/mL (≈ 1.94 µM), the MIC (Streptococcus pneumoniae) was 0.015 µg/mL (≈ 0.0291 µM) and the MIC (Serratia marcescens) was 0.125 µg/mL (≈ 0.243 µM). It also gave an MIC (Streptococcus pyogenes) of 0.008 µg/mL (≈ 0.0155 µM), an MIC (Enterococcus faecium) of 8 µg/mL (≈ 15.5 µM) and a Dose ratio [20] of 1.76.

For CO/N=C(\C(=O)N[C@@H]1C(=O)N2C(C(=O)[O-])=C(C[n+]3ccc4sc(C)nc4c3)CS[C@H]12)c1csc(N)n1, the MIC (Enterobacter cloacae [2]) was 2 µg/mL (≈ 3.67 µM), the MIC (Escherichia coli [3]) was 0.015 µg/mL (≈ 0.0275 µM) and the RAP (Cavia porcellus [6]) was 7. It also gave a Kb (Cavia porcellus [7]) of 603 µM, an MIC (Klebsiella pneumoniae [8]) of 2 µg/mL (≈ 3.67 µM) and an MIC (Pseudomonas aeruginosa [16]) of 4 µg/mL (≈ 7.33 µM). It also gave an MIC (Pseudomonas aeruginosa [17]) of 8 µg/mL (≈ 14.7 µM), an MIC (Staphylococcus aureus [18]) of 2 µg/mL (≈ 3.67 µM) and an MIC (Staphylococcus aureus [19]) of 2 µg/mL (≈ 3.67 µM). It also gave an MIC (Streptococcus pneumoniae) of 0.015 µg/mL (≈ 0.0275 µM), an MIC (Serratia marcescens) of 0.125 µg/mL (≈ 0.229 µM) and an MIC (Streptococcus pyogenes) of 0.008 µg/mL (≈ 0.0147 µM). It also gave an MIC (Enterococcus faecium) of 128 µg/mL (≈ 235 µM).
